Measurements reported in ChEMBL document CHEMBL5376013, “Design, synthesis and biological evaluation of novel morpholinopyrimidine-5-carbonitrile derivatives as dual PI3K/mTOR inhibitors” (RSC Med Chem, 2024).

Legend:
Assay type in all cases: functional
Details in all cases: read-out: GI
SW-620 = assay: Antitumor activity against human SW-620 cells assessed as growth inhibition at 10 uM relative to control
How it was run: (§1)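 Drug exposure 48 h at 37 °C, 5% CO2. Adherent cells fixed with cold TCA (10% final), suspension cells with TCA (16% final). Stained with 0.4% SRB in 1% acetic acid, dissolved in 10 mM Tris, A515. Growth relative to time-zero and untreated control.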

SN12C = assay: Antitumor activity against human SN12C cells assessed as growth inhibition at 10 uM relative to control; how it was run: as §1
K562 = assay: Antitumor activity against human K562 cells assessed as growth inhibition at 10 uM relative to control
How it was run: (§2)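 After drug addition, plates were incubated 48 h at 37 °C under 5% CO2. Adherent cells were fixed with cold TCA (10% final, 60 min, 4 °C) and suspension cells with 16% final TCA. Staining used 0.4% SRB in 1% acetic acid, solubilized in 10 mM trizma, read at A515. Percent growth was calculated from time-zero, control and treated absorbances.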

MDA-MB-435 = assay: Antitumor activity against human MDA-MB-435 cells assessed as growth inhibition at 10 uM relative to control; how it was run: as §2
OVCAR-3 = assay: Antitumor activity against human OVCAR-3 cells assessed as growth inhibition at 10 uM relative to control; how it was run: as §2
ACHN = assay: Antitumor activity against human ACHN cells assessed as growth inhibition at 10 uM relative to control; how it was run: as §2
NCI-H322M = assay: Antitumor activity against human NCI-H322M cells assessed as growth inhibition at 10 uM relative to control; how it was run: as §2
COLO 205 = assay: Antitumor activity against human COLO 205 cells assessed as growth inhibition at 10 uM relative to control; how it was run: as §2
TK-10 = assay: Antitumor activity against human TK-10 cells assessed as growth inhibition at 10 uM relative to control; how it was run: as §1
M14 = assay: Antitumor activity against human M14 cells assessed as growth inhibition at 10 uM relative to control; how it was run: as §2
PC-3 = assay: Antitumor activity against human PC-3 cells assessed as growth inhibition at 10 uM relative to control; how it was run: as §2
DU-145 = assay: Antitumor activity against human DU-145 cells assessed as growth inhibition at 10 uM relative to control; how it was run: as §2
T47D = assay: Antitumor activity against human T47D cells assessed as growth inhibition at 10 uM relative to control; how it was run: as §1
KM12 = assay: Antitumor activity against human KM12 cells assessed as growth inhibition at 10 uM relative to control; how it was run: as §2
NCI-H522 = assay: Antitumor activity against human NCI-H522 cells assessed as growth inhibition at 10 uM relative to control; how it was run: as §2
SK-OV-3 = assay: Antitumor activity against human SK-OV-3 cells assessed as growth inhibition at 10 uM relative to control; how it was run: as §1
UACC-62 = assay: Antitumor activity against human UACC-62 cells assessed as growth inhibition at 10 uM relative to control; how it was run: as §1
SF-268 = assay: Antitumor activity against human SF-268 cells assessed as growth inhibition at 10 uM relative to control; how it was run: as §2
BT-549 = assay: Antitumor activity against human BT-549 cells assessed as growth inhibition at 10 uM relative to control; how it was run: as §2
LOX IMVI = assay: Antitumor activity against human LOX IMVI cells assessed as growth inhibition at 10 uM relative to control; how it was run: as §2
NCI/ADR-RES = assay: Antitumor activity against human NCI-ADR-RES cells assessed as growth inhibition at 10 uM relative to control; how it was run: as §2
CCRF-CEM = assay: Antitumor activity against human CCRF-CEM cells assessed as growth inhibition at 10 uM relative to control; how it was run: as §2
U-251 = assay: Antitumor activity against human U-251 cells assessed as growth inhibition at 10 uM relative to control; how it was run: as §1
OVCAR-5 = assay: Antitumor activity against human OVCAR-5 cells assessed as growth inhibition at 10 uM relative to control; how it was run: as §2
Malme-3M = assay: Antitumor activity against human Malme-3M cells assessed as growth inhibition at 10 uM relative to control; how it was run: as §2
MCF7 = assay: Antitumor activity against human MCF7 cells assessed as growth inhibition at 10 uM relative to control; how it was run: as §2
SK-MEL-2 = assay: Antitumor activity against human SK-MEL-2 cells assessed as growth inhibition at 10 uM relative to control; how it was run: as §2
HCT-15 = assay: Antitumor activity against human HCT-15 cells assessed as growth inhibition at 10 uM relative to control; how it was run: as §2
EKVX = assay: Antitumor activity against human EKVX cells assessed as growth inhibition at 10 uM relative to control; how it was run: as §2
UACC-257 = assay: Antitumor activity against human UACC-257 cells assessed as growth inhibition at 10 uM relative to control; how it was run: as §1
SNB-75 = assay: Antitumor activity against human SNB-75 cells assessed as growth inhibition at 10 uM relative to control; how it was run: as §1
HCT-116 = assay: Antitumor activity against human HCT-116 cells assessed as growth inhibition at 10 uM relative to control; how it was run: as §2
SNB-19 = assay: Antitumor activity against human SNB-19 cells assessed as growth inhibition at 10 uM relative to control; how it was run: as §1
HT-29 = assay: Antitumor activity against human HT-29 cells assessed as growth inhibition at 10 uM relative to control; how it was run: as §2
CAKI-1 = assay: Antitumor activity against human CAKI-1 cells assessed as growth inhibition at 10 uM relative to control; how it was run: as §2
NCI-H226 = assay: Antitumor activity against human NCI-H226 cells assessed as growth inhibition at 10 uM relative to control; how it was run: as §2
A498 = assay: Antitumor activity against human A498 cells assessed as growth inhibition at 10 uM relative to control; how it was run: as §2
NCI-H23 = assay: Antitumor activity against human NCI-H23 cells assessed as growth inhibition at 10 uM relative to control; how it was run: as §2
SK-MEL-28 = assay: Antitumor activity against human SK-MEL-28 cells assessed as growth inhibition at 10 uM relative to control; how it was run: as §1
SF-539 = assay: Antitumor activity against human SF-539 cells assessed as growth inhibition at 10 uM relative to control; how it was run: as §2
RPMI-8226 = assay: Antitumor activity against human RPMI-8226 cells assessed as growth inhibition at 10 uM relative to control; how it was run: as §2
786-0 = assay: Antitumor activity against human 786-0 cells assessed as growth inhibition at 10 uM relative to control; how it was run: as §2
SK-MEL-5 = assay: Antitumor activity against human SK-MEL-5 cells assessed as growth inhibition at 10 uM relative to control; how it was run: as §1
MOLT-4 = assay: Antitumor activity against human MOLT-4 cells assessed as growth inhibition at 10 uM relative to control; how it was run: as §2
OVCAR-8 = assay: Antitumor activity against human OVCAR-8 cells assessed as growth inhibition at 10 uM relative to control; how it was run: as §2
RXF 393 = assay: Antitumor activity against human RXF 393 cells assessed as growth inhibition at 10 uM relative to control; how it was run: as §2

CSc1nc(-c2ccc(Cl)cc2)c(C#N)c(N2CCOCC2)n1
inhibition of growth at 10 µM (SW-620): < 1% | inhibition of growth at 10 µM (SN12C): < 1% | inhibition of growth at 10 µM (K562): 19.9% | inhibition of growth at 10 µM (MDA-MB-435): < 1% | inhibition of growth at 10 µM (OVCAR-3): < 1% | inhibition of growth at 10 µM (ACHN): < 1% | inhibition of growth at 10 µM (NCI-H322M): < 1% | inhibition of growth at 10 µM (COLO 205): < 1% | inhibition of growth at 10 µM (TK-10): < 1% | inhibition of growth at 10 µM (M14): < 1% | inhibition of growth at 10 µM (PC-3): < 1% | inhibition of growth at 10 µM (DU-145): < 1% | inhibition of growth at 10 µM (T47D): 33% | inhibition of growth at 10 µM (KM12): < 1% | inhibition of growth at 10 µM (NCI-H522): 30.2% | inhibition of growth at 10 µM (SK-OV-3): 11% | inhibition of growth at 10 µM (UACC-62): < 1% | inhibition of growth at 10 µM (SF-268): 13.9% | inhibition of growth at 10 µM (BT-549): 21.8% | inhibition of growth at 10 µM (LOX IMVI): < 1% | inhibition of growth at 10 µM (NCI/ADR-RES): 12% | inhibition of growth at 10 µM (CCRF-CEM): < 1% | inhibition of growth at 10 µM (U-251): < 1% | inhibition of growth at 10 µM (OVCAR-5): < 1% | inhibition of growth at 10 µM (Malme-3M): 11% | inhibition of growth at 10 µM (MCF7): 1% | inhibition of growth at 10 µM (SK-MEL-2): < 1% | inhibition of growth at 10 µM (HCT-15): < 1% | inhibition of growth at 10 µM (EKVX): 15.1% | inhibition of growth at 10 µM (UACC-257): < 1% | inhibition of growth at 10 µM (SNB-75): 47.8% | inhibition of growth at 10 µM (HCT-116): < 1% | inhibition of growth at 10 µM (SNB-19): 20.1% | inhibition of growth at 10 µM (HT-29): 15.3% | inhibition of growth at 10 µM (CAKI-1): 13.7% | inhibition of growth at 10 µM (NCI-H226): 17.5% | inhibition of growth at 10 µM (A498): 54.3% | inhibition of growth at 10 µM (NCI-H23): 10.8% | inhibition of growth at 10 µM (SK-MEL-28): < 1% | inhibition of growth at 10 µM (SF-539): < 1% | inhibition of growth at 10 µM (RPMI-8226): 17.9% | inhibition of growth at 10 µM (786-0): 11% | inhibition of growth at 10 µM (SK-MEL-5): < 1% | inhibition of growth at 10 µM (MOLT-4): < 1% | inhibition of growth at 10 µM (OVCAR-8): < 1% | inhibition of growth at 10 µM (RXF 393): < 1%
